Data on two molecules can be found in publication PMC4909612 (EBioMedicine, 2016).

“And” between values parts separate entries of the source, which are not always exact repeats. Identical values can stand only once.

The test system of test [1] is intracellular tyrosine kinase domain of human PDGFR-β. Kind of test: PDGFR-β activity assay kit. The format is biochemical. The following applies: n = 6 each group. In a few lines:
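Human PDGFR-β kinase activity was measured with a commercial PDGFR-β activity assay kit, n = 6 per group. Values are means ± SEM from three independent experiments, compared with the control group.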

The target in test [2] is human PDGFR-β (Met 1-Lys 531) protein (human) (UniProt P09619). Nature of the test: SPR. For orientation: Surface plasmon resonance follows binding to a sensor surface in real time, without labels.
The target in test [3] is human PDGFR-β (Met 1-Lys 531) protein with the Phe136/Ala136 and Phe138/Ala138 mutations (human) (UniProt P09619). Kind of test: SPR.
Test [4] has as its target human PDGFR-β (Met 1-Lys 531) protein (human) (UniProt P09619). Kind of test: MST.

For the molecule `CCN(CC)CCNC(=O)c1c(C)[nH]c(/C=C2\C(=O)Nc3ccc(F)cc32)c1C` [sunitinib], in test [1], the “effect on the activated intracellular tyrosine kinase domain / kinase activity of human PDGFR-β” value is recorded as “very obvious inhibitory effect”.
As usually defined, the Kd is a measure of binding affinity in units of concentration. Read a low Kd as tighter binding. Regarding destruxin A5 (peptide), the Kd in test [2] was 4.92 µM and 8.02 µM; in test [3], 99.5 µM; in test [4], 5.43 µM. The dH in test [2] was -2.28 kcal·M^(− 1).
